Reference: ChEMBL document CHEMBL1141482, “Selective, high affinity A(2B) adenosine receptor antagonists: N-1 monosubstituted 8-(pyrazol-4-yl)xanthines” (Bioorg Med Chem Lett, 2008)

Assays:
Adenosine receptor A2b = target: T1, Adenosine receptor A2b (Homo sapiens, UniProt P29275); assay: Displacement of [3H]-ZM241385 from human A2B receptor expressed in HEK293 cell membranes
T1 sequence (P29275 whole entry): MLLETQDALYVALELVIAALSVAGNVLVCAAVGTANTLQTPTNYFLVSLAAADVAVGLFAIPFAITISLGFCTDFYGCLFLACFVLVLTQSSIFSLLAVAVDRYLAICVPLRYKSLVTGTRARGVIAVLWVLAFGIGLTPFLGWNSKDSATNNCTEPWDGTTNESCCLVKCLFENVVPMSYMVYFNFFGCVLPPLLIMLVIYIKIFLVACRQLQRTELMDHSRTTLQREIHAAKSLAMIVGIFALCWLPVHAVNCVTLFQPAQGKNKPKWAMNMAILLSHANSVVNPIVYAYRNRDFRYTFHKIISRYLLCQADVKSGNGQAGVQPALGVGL
Outline: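 Membranes from HEK cells expressing A2B; binding sites labeled with 3H-ZM241385 at 14 nM and displaced competitively.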

Adenosine receptor A1 = target: T2, Adenosine receptor A1 (Homo sapiens, UniProt P30542); assay: Displacement of [3H]-CPX from human A1 receptor expressed in CHO cell membranes
T2 sequence (P30542 whole entry): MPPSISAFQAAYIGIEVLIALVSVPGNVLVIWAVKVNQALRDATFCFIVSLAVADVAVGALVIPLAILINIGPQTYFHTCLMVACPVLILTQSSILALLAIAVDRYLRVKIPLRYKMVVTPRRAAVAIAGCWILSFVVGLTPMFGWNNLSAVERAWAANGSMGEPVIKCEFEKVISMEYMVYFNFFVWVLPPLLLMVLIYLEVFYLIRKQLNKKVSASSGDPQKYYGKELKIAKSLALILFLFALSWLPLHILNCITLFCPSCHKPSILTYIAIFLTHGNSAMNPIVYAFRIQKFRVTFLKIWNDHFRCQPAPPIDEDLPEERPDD
Outline: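 Competitive binding on membranes prepared from A1-expressing CHO cells, radioligand 3H-CPX at 0.5 nM.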

Adenosine receptor A2a = Adenosine receptor A2a (Homo sapiens, UniProt P29274); assay: Displacement of [3H]ZM241385 from human A2A receptor expressed in HEK293 cell membranes
Outline: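 A2A affinity by competition with 3H-ZM241385 (2 nM) for binding sites in membranes from HEK-A2A cells.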

Homo sapiens [1] = species: Homo sapiens; assay: Selectivity for human A2B receptor over human A1 receptor
Homo sapiens [2] = species: Homo sapiens; assay: Selectivity for human A2B receptor over human A2A receptor
Adenosine receptor A3 = target: T3, Adenosine receptor A3 (Homo sapiens, UniProt P0DMS8); assay: Displacement of [125I]-AB-MECA from human A3 receptor expressed in CHO cells; assay type: cell-based
T3 sequence (P0DMS8 whole entry): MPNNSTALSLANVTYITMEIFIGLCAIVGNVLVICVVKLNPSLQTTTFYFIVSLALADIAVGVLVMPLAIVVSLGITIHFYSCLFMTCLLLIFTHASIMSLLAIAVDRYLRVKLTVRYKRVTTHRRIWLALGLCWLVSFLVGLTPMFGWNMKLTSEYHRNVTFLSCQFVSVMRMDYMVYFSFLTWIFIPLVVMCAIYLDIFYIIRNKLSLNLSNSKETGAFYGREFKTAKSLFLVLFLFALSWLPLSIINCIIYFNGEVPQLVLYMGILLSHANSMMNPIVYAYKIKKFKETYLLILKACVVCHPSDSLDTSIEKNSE
Outline: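 A3 binding: competition for sites labeled by 125I-AB-MECA using CHO cells expressing the A3 receptor.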

Homo sapiens [3] = species: Homo sapiens; assay: Selectivity for human A2B receptor over human A3 receptor

Sequence of Adenosine receptor A2a (P29274 whole entry): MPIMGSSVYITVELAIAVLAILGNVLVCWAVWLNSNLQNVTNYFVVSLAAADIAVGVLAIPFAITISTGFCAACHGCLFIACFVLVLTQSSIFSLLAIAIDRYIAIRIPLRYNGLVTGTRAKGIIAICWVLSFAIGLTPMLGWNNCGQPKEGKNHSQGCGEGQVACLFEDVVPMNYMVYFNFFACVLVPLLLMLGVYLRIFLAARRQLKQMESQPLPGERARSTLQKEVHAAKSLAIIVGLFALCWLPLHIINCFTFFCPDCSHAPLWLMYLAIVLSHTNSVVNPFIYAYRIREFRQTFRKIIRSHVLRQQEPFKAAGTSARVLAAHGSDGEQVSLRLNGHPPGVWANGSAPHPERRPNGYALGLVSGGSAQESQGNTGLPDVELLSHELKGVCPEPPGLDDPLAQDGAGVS

Structure (SMILES)	Ki (Adenosine receptor A2b) [µM]	Ki (Adenosine receptor A1) [µM]	Ki (Adenosine receptor A2a) [µM]	Ratio Ki (Homo sapiens [1])	Ratio Ki (Homo sapiens [2])	Ki (Adenosine receptor A3) [µM]	Ratio Ki (Homo sapiens [3])
CCCn1c(=O)[nH]c2nc(-c3cnn(Cc4cc(-c5ccc(Cl)cc5)on4)c3)[nH]c2c1=O	0.17	> 6	> 5	> 30	> 30		
CC(C)Cn1c(=O)[nH]c2nc(-c3cnn(Cc4noc(-c5ccc(C(F)(F)F)cc5)n4)c3)[nH]c2c1=O	0.014	> 6	> 5	> 400	> 350	> 9	> 650
CCCCn1c(=O)[nH]c2nc(-c3cnn(Cc4cccc(C(F)(F)F)c4)c3)[nH]c2c1=O	0.03	> 6	> 5	> 200	> 170	> 9	> 300
CCn1c(=O)[nH]c2nc(-c3cnn(Cc4cccc(F)c4)c3)[nH]c2c1=O	0.073	> 6	> 5	> 80	> 70	2.12	30
CC(C)Cn1c(=O)[nH]c(=O)c2[nH]c(-c3cnn(Cc4ccccc4)c3)nc21	> 6						
O=c1[nH]c2nc(-c3cnn(Cc4cc(-c5ccc(C(F)(F)F)cc5)on4)c3)[nH]c2c(=O)n1CC1CC1	0.015	> 6	> 5	> 400	> 300	> 9	> 600
CC(C)Cn1c(=O)[nH]c2nc(-c3cnn(Cc4cccc(F)c4)c3)[nH]c2c1=O	0.024	> 6	> 5	> 250	> 200	1.6	70
O=c1[nH]c2nc(-c3cnn(Cc4cccc(C(F)(F)F)c4)c3)[nH]c2c(=O)n1CC1CC1	0.003	> 6	> 5	> 2000	> 1600	1	300
CCn1c(=O)[nH]c2nc(-c3cnn(Cc4ccccc4)c3)[nH]c2c1=O	0.037	5.6	3.8	150	100	1.5	40
CCCn1c(=O)c2[nH]c(-c3cnn(Cc4noc(-c5ccccc5)n4)c3)nc2n(CCC)c1=O				50	85		30
CCCn1c(=O)[nH]c2nc(-c3cnn(Cc4cc(-c5ccccc5)on4)c3)[nH]c2c1=O	0.022	> 6	> 5	> 270	> 230	> 9	> 400
CCCn1c(=O)[nH]c2nc(-c3cnn(Cc4noc(-c5ccc(Cl)cc5)n4)c3)[nH]c2c1=O	0.007	> 6	> 5	> 850	> 700	> 9	> 1280
CCCn1c(=O)c2[nH]c(-c3cnn(Cc4cc(-c5ccccc5)on4)c3)nc2n(CCC)c1=O				110	30		130
O=c1[nH]c2nc(-c3cnn(Cc4ccccc4)c3)[nH]c2c(=O)n1Cc1ccccc1	> 6						
CCCCn1c(=O)[nH]c2nc(-c3cnn(Cc4noc(-c5ccc(Cl)cc5)n4)c3)[nH]c2c1=O	0.023	> 6	> 5	> 260	> 210	> 9	> 400
CCCn1c(=O)[nH]c2nc(-c3cnn(Cc4cccc(C(F)(F)F)c4)c3)[nH]c2c1=O	0.008	> 6	> 5	> 750	> 620	0.7	80
O=c1[nH]c2nc(-c3cnn(Cc4noc(-c5ccc(C(F)(F)F)cc5)n4)c3)[nH]c2c(=O)n1CC1CC1	0.013	> 6	> 5	> 460	> 380	> 9	> 700
CC(C)Cn1c(=O)[nH]c2nc(-c3cnn(Cc4cc(-c5ccccc5)on4)c3)[nH]c2c1=O	0.012	> 6	> 5	> 500	> 410	> 9	> 750
CC(C)Cn1c(=O)[nH]c2nc(-c3cnn(Cc4ccccc4)c3)[nH]c2c1=O	0.013	> 6	> 5	> 460	> 380	1.1	90
O=c1[nH]c(=O)n(Cc2ccccc2)c2nc(-c3cnn(Cc4ccccc4)c3)[nH]c12	> 6						
CCCn1c(=O)c2[nH]c(-c3cnn(Cc4ccccc4)c3)nc2n(CCC)c1=O				7	26		16
CCCn1c(=O)[nH]c(=O)c2[nH]c(-c3cnn(Cc4ccccc4)c3)nc21	> 6						
CCCn1c(=O)[nH]c2nc(-c3cnn(Cc4cccc(F)c4)c3)[nH]c2c1=O	0.011	1.8	1.73	160	160	0.16	15
CCCCn1c(=O)[nH]c(=O)c2[nH]c(-c3cnn(Cc4ccccc4)c3)nc21	> 6						
Cn1c(=O)[nH]c(=O)c2[nH]c(-c3cnn(Cc4ccccc4)c3)nc21	> 6						
CCCn1c(=O)c2[nH]c(-c3cnn(Cc4cccc(F)c4)c3)nc2n(CCC)c1=O				13	18	0.058	4
O=c1[nH]c2nc(-c3cnn(Cc4cccc(F)c4)c3)[nH]c2c(=O)n1CC1CC1	0.005	0.21	0.1	42	20		
CCn1c(=O)[nH]c(=O)c2[nH]c(-c3cnn(Cc4ccccc4)c3)nc21	> 6						
CCCn1c(=O)c2[nH]c(-c3cnn(Cc4cccc(C(F)(F)F)c4)c3)nc2n(CCC)c1=O		0.16		12	27	0.14	10
